# mHtt clearance – compounds clearing mutant huntingtin protein; HeLa Exon1htt(103Q)mCFP, aggregate imaging; zero = plate's median compound well; inhibition, % at 1.5 µM; 0.42% of 47,000 active;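 active = inhibition of aggregate fluorescence above about 70%, also judged a hit by eye on the cell image, limit read from the data, passing the limit was not always enough; inconclusive = no rule stated for this call; inactive = not judged a hit on image review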;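 also: cells exposed to compound for three days before fixation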
# M1 antag – antagonists of rat M1 muscarinic receptor; B-score at 10 µM; CHO-M1 cells, Fluo-4 calcium, ACh EC80 antagonist mode; active compounds read low; 3.4% of 64,000 active;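 active = calcium fluorescence response, raw or row-and-column corrected B-score, differing from the plate sample mean either way at a set confidence level, mostly lower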
# Target sequence (P08482 whole entry, looked up): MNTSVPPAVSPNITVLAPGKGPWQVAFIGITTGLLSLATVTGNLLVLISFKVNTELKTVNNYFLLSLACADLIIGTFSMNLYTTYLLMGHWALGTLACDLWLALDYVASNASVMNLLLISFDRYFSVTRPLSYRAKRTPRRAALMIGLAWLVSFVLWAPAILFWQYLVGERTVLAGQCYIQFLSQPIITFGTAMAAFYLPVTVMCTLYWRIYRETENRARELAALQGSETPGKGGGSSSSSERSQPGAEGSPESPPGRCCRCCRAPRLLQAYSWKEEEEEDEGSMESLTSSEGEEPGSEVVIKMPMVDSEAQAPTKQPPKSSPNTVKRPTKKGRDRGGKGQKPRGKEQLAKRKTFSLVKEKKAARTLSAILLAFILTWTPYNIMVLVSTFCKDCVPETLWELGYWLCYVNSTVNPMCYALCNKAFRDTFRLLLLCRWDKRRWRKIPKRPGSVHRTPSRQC
# SF-1 act – activates the human nuclear receptor SF-1; 1.9% of 65,000 active; Q13285; CHO-K1 Gal4-SF-1 LBD luciferase reporter; % increase over DMSO SF-1-specific signal; activation, % at 10 µM;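 active = activation above the mean activation of all tested compounds plus 3 SD, cut at about 50% in these data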
#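 Material: CHO-K1 cells with Gal4–hSF-1 LBD chimera plus Gal4-driven luciferase / Input: 4,000 CHO-K1 cells per well / Incubation: compound exposure 20 h at 37 °C / Signal: luminescence read 15 min after SteadyLite luciferase reagent, after room-temperature equilibration / Read-out: percent activation versus DMSO / Benchmarks: DMSO negative control and −SF1 background wells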
# RORA act – activators of human nuclear receptor RORA. P35398. CHO-K1 Gal4-RORA LBD luciferase reporter, luminescence; percent increase over mock-subtracted basal signal. activation, % at 10 µM. 1.5% of 65,000 active;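 active = activation above the mean of all tested compounds plus 3 SD, cut at about 49% in these data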;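 also: 0% = DMSO-treated RORA cells and 100% = added signal equal to DMSO minus mock-transfected cells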
# D1 allo mod – D1 dopamine receptor (human) allosteric modulation; P21728; HEK293 D1, CRE-luciferase, dopamine EC30 potentiation; actives deviate in either direction; B-score at 10 µM; 5.9% of 58,000 active;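 active = luminescence count or its row- and column-corrected plate score outside the 99.7% band of the plate's sample wells, on either side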
# M1 agonist – activates the M1 muscarinic receptor. CHO-M1 cells, Fluo-4 calcium fluorescence, agonist mode; active compounds read high. B-score at 10 µM. 3% of 64,000 active. AID 626;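 active = fluorescence rise, raw or as B-score row- and column-corrected plate score, outside the 99.7% band of its plate's samples, either direction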
# M1 agonist conf – confirmation of rat M1 muscarinic receptor agonists | shares compounds with M1 agonist | CHO-M1 cells, Fluo-4 calcium fluorescence, agonist mode; actives lie on both sides | fluorescence change (max-min) at 10 µM | 19% of 1,700 active | AID 1488;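 active = fluorescence change differs from the solvent-only DMSO control mean at a set confidence level in both duplicate runs; inconclusive = differs from solvent-only control mean in just one of two runs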;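 also: an EC20 dose of acetylcholine follows compound addition during the same imaging run; raw fluorescence intensity difference in instrument units with no normalization to controls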
# M4 ag counter – counter-screen for M1 agonists: activity at rat M4 receptor; shares compounds with M1 agonist; 9% of 1,700 active; fluorescence change (max-min) at 10 µM; CHO M4/Gqi5 cells, Fluo-4 calcium fluorescence, agonist mode; actives lie on both sides;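 active = fluorescence change differing from the plate's solvent-only control wells at 99.7% confidence in both duplicates, whether higher or lower; inconclusive = differs from solvent controls in only one of two duplicates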
# The depositor's hits bear a star; ? = inconclusive; / = no result given. This is a sample that favours compounds with a hit; in the whole collection about 11% have one here.
SMILES,mHtt clearance,M1 antag,SF-1 act,RORA act,D1 allo mod,M1 agonist,M1 agonist conf,M4 ag counter
CCOc1ccc(S(=O)(=O)Nc2ccc(F)cc2)c(C)c1C,-42,/,/,/,/,/,/,/
CCOC(=O)C1C(=O)CC(C)(O)C(C(=O)OCC)C1c1ccco1 (centres undefined),/,-0.9,-14,-17,0.97,-0.92,/,/
CCOc1ccc(Nc2ncnc3c2cnn3-c2ccccc2)cc1,/,-0.04,17,17,1.3,3.2*,-19,?
O=c1[nH]cnc2nc(-c3ccccc3)c(-c3ccccc3)nc12,22,-0.26,11,-1,-0.17,0.52,/,/
CC(=O)c1sc(NC(=O)C2(F)C(F)(F)C(F)(F)C(F)(F)C(F)(F)C2(F)F)nc1C,/,0.12,-93,-90,-2.1*,9.2*,32,?
CN(C)C(=O)CSc1nc(SCC(=O)N(C)C)n(-c2ccccc2)n1,/,0.24,4,0,0.18,0.78,/,/
O=C(Nc1ccc(N2CCN(Cc3ccccc3)CC2)cc1)c1ncn[nH]1,-98,0.21,7,4,/,0.06,/,/
COc1ccc(NC(=O)Nc2ccc3c(c2)N(C)C(=O)CS3)cc1OC,/,-1.5,-7,10,-3.9,3.1*,?,-28
CCOc1ccc(CCNC(=O)CN(C)S(=O)(=O)c2cccc3nsnc23)cc1OCC,/,-0.92,-6,4,0.66,-0.46,/,/
CC(C)OC(=O)c1c(F)c(F)c(N2CCOCC2)c(F)c1F,36,0.012,-8,-5,-0.097,-0.53,/,/
O=C(Nc1cccnc1)C1CC(c2ccc(Cl)c(Cl)c2)=NO1 (centres undefined),17,0.63,9,6,/,-2.6*,-10,-39
O=C(NCCn1cccc1)c1cccc2ccccc12,-28,-0.013,3,-10,-0.22,5.7*,-31*,-54
O=C(CCSc1ccc(Cl)cc1)c1cccs1,30,/,/,/,/,/,/,/
COc1cc(NC(=O)c2cc(OC)c(OC)c(OC)c2)c(OC)cc1NC(=O)CN1CCCCC1,/,-0.17,13,-11,-3.3*,3.9*,?,-47
CCOc1ccc2[nH]c(=O)c(CN(CCO)C(=O)c3ccccc3F)cc2c1,-7,0.016,11,-12,0.064,0.13,/,/
CCc1nnc(NC(=O)CCC(=O)N2CCN(CCc3ccccc3)CC2)s1,/,-0.078,-13,-16,/,-0.32,/,/
CCCNc1nc(C)c(C(C)=O)cc1C#N,18,/,/,/,/,/,/,/
CCOC(=O)c1ccc(NC(=O)CSc2nnc(Cn3c(=O)sc4ccccc43)n2C)cc1,/,0.19,17,-13,/,2.3*,3.5,-7
C=CCc1ccccc1OCC(O)CN1CCN(C(=O)OCC)CC1 (centres undefined),/,-1.3,11,-15,-2.7,28*,172*,-44
O=C(c1cc(-c2ccncc2)nc2ccc(Cl)cc12)N1CCN(C(=O)C2CCCO2)CC1 (centres undefined),-92,-0.26,6,18,-0.19,2.9*,-29,-48
CCOC(=O)C1=C(C)OC(N)=C(C#N)C1c1cc(OC)c2c(c1)OCO2 (centres undefined),/,-0.59,-1,6,2.8,-0.56,/,/
O=C1c2cccc3c(N4CCCCC4)ccc(c23)C(=O)N1c1ccccn1,/,-1.5,36,20,-0.57,78*,775*,819*
COC(=O)c1cccc(S(=O)(=O)N2CCCCC2)c1,-44,0.73,11,-6,0.24,0.45,/,/
CCCCN(CCCC)c1nc2ccccc2nc1C(C#N)C(=O)NCCCOC (centres undefined),21,-16*,-3,-7,1.2,434*,2697*,2698*
Cc1cccc2cc3c(N)c(C#N)sc3nc12,?,0.27,23,12,0.074,8.6*,8.9,?
CCOC(=O)c1ccc(N/C=C/C(=O)c2ccco2)cc1,-30,/,/,/,/,/,/,/
CN(C)C(=O)N1CCN(C(=O)N2CCOCC2)CC1,60,/,/,/,/,/,/,/
Fc1ccccc1N1CCN(c2nc3ccccc3n3nnnc23)CC1,/,0.16,0,0,-0.45,12*,?,35

# Source: PubChem BioAssay
